Screening results from PubChem BioAssay.
Most compounds without a hit are left out; they make up all but 3.4% or so of the library.
Hsp90 block – displaces geldanamycin probe from tumor Hsp90 | P07900 | inhibition, % at 30 µM | 64,000 tested, 0.35% active | NCI-N417 lysate Hsp90, Cy3B-geldanamycin FP displacement;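 active = inhibition above 50%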;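 note: 0% = tracer plus lysate wells and 100% = tracer alone without lysate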
SF1 activator – activators of human nuclear receptor SF-1; Q13285; CHO-K1 Gal4-SF-1 LBD luciferase reporter; % increase over DMSO SF-1-specific signal; activation, % at 10 µM; 65,000 tested, 1.9% active;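 active = activation above the mean activation of all tested compounds plus 3 SD, cut at about 50% in these data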
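Assay system: CHO-K1 cells co-transfected with Gal4 DBD–human SF-1 LBD, 5xGal4 luciferase reporter; doses: 10 µM only; incubation: 20 h compound exposure at 37 °C after 1 h cell settling; signal: luciferase light emission; evaluation: percent activation versus DMSO; repeats: one test per compound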
MKP-1 inh – blocks human MKP-1 phosphatase activity | P28562 | recombinant MKP-1, OMFP hydrolysis fluorescence | inhibition, %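 (compounds tested at a single concentration somewhere between 10 and 100 µM)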 | 65,000 tested, 0.15% active;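 active = inhibition above about 50%, limit read from the data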;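 note: 0% = DMSO max control wells and 100% = wells with enzyme stopped by NaOH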
Cdc25B block – inhibitors of human Cdc25B phosphatase. recombinant Cdc25B, OMFP fluorescence Ex485/Em525. inhibition, %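 (compounds tested at 10 µM final in the well)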. 65,000 tested, 0.1% active; in the data active = inhibition above about 50%
RORa activator – activates the human nuclear receptor RORA | P35398 | CHO-K1 Gal4-RORA LBD luciferase reporter, luminescence; percent increase over mock-subtracted basal signal | 65,000 tested, 1.5% active | activation, % at 10 µM;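 active = activation above the mean of all tested compounds plus 3 SD, cut at about 49% in these data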;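 note: 0% = DMSO-treated RORA cells and 100% = added signal equal to DMSO minus mock-transfected cells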
JNK3 inh – blocks human JNK3 kinase activity. P53779. purified JNK3 kinase activity, HTS. inhibition, % at 8 µM. 60,000 tested, 0.61% active; in the data active = inhibition above about 17%;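 note: 0% = DMSO and 100% = reference inhibitor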
Target sequence (P53779 whole entry, looked up): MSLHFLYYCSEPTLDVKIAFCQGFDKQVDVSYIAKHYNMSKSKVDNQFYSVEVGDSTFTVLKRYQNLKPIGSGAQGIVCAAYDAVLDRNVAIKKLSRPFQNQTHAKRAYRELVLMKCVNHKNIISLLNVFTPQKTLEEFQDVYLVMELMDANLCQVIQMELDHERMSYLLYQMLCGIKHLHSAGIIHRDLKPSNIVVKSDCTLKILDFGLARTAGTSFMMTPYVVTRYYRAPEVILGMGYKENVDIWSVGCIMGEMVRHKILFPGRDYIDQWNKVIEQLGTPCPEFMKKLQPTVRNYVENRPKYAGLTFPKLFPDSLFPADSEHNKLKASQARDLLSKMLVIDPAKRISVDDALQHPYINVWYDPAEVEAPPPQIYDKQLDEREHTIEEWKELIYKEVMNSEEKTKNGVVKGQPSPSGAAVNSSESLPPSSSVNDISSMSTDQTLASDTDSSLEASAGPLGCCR
* hit, by the source's call; · = no result given.

SMILES	Hsp90 block	SF1 activator	MKP-1 inh	Cdc25B block	RORa activator	JNK3 inh
O=C(NCCCN1CCCC1=O)c1cc(=O)c2ccccc2o1	-2	11	6	-4	-9	-4
COc1ccc(CNC(=O)c2cc(-c3cccs3)on2)cc1	-5	7	4	-10	-3	2
COc1cccc(NC(=O)CCCn2c(=O)[nH]c3ccccc3c2=O)c1	4	6	15	-9	32	19*
CCOc1cccc(C(=O)NC2CCCCC2)c1	-6	52*	5	-14	31	2
CCOc1ccc(N2Cc3ccccc3C2)cc1	-5	62*	14	5	51*	5
CC(=O)NCCn1c(SCc2ccccc2F)nc2ccccc2c1=O	0	-13	27	-11	-14	-7
CCN(CC)c1ccc2c(c1)C(=O)N(C)C2=O	-10	44	-1	-1	0	-2
COc1ccc(Nc2nc(C)cc(C)c2C#N)cc1OC	-1	-7	8	2	-8	0
CCCN(CCC)CCc1cccc2c1CC(=O)N2	-2	·	·	·	·	·
Cc1nn(-c2ccccc2)c2c1C(O)n1c(nc3ccccc31)S2 (configuration not stated)	3	14	5	-7	17	19*
Brc1ccc(-c2nc3ccccc3s2)s1	-1	54*	-3	6	48	5
Cc1nnc(SCc2nc3ccccc3s2)n1-c1ccccc1	-11	26	3	-10	76*	-13
O=C(Nc1nnc(SCc2ccccc2)s1)c1cccs1	-4	47	-16	-14	34	-7
CCOC(=O)C1CCN(S(=O)(=O)C(F)(F)c2nc3ccccc3s2)CC1	·	32	-6	-7	71*	·
COc1ccc(S(=O)(=O)Cc2ccc(C(=O)N3CCN(c4cccc(C)c4)C(C)C3)o2)cc1 (configuration not stated)	0	28	6	-10	55*	-1
O=C(Nc1ccc2c(c1)oc1ccccc12)N1CCOCC1	-2	52*	26	1	27	6
O=C(CN(C(=O)c1cc2c(s1)CCC2)C1CCCC1)NCc1cccs1	3	-4	-13	-10	4	·
O=C(CNc1ccccc1)Nc1ccc(F)cc1	-5	61*	-26	-1	3	6
C/C(=N\O)c1c(C)c2ccccc2n1C	-8	-5	-9	24	-6	0
c1ccc2oc(SCc3cn4ccccc4n3)nc2c1	-5	20	-8	-10	58*	·
Nc1c(C(=O)NC2CCCCC2)nsc1C(=O)OCC(=O)NC1CCCCC1	-3	0	-21	-2	-6	2
COCCCNC(=O)CCS(=O)(=O)Cc1ccc(C)cc1	2	-17	-11	18	2	-3
COc1cc(OC)cc(C(=O)OCn2nnc3ccccc3c2=O)c1	-2	-32	9	-10	-17	4
CCN1CCN(Cc2ccc(NC(=O)Nc3ccccc3OC)cc2)CC1	2	29	-10	0	49*	-5
O=C(Nc1ccon1)c1cc2c(s1)CCCCCC2	-2	82*	-4	-5	45	3
SMILES	Hsp90 block	SF1 activator	MKP-1 inh	Cdc25B block	RORa activator	JNK3 inh
Clc1ccc(-n2ncc3c(NCc4ccc5c(c4)OCO5)ncnc32)cc1	2	0	20	-1	-1	-8
Cn1c(C(=O)N2CCN(Cc3ccc4c(c3)OCO4)CC2)cc2c(=O)n(C)c3ccccc3c21	-4	4	37	-8	8	24*
COc1nc(C)ccc1-c1noc(-c2ccco2)n1	-6	17	-8	-2	67*	3
Cc1sc2nc3n(c(=O)c2c1C)Cc1ccccc1-3	1	56*	2	10	73*	-5
CC(=O)Nc1ccc(-c2nc3c(C)cccc3[nH]2)cc1	-7	99*	-4	-5	-4	4
Clc1ccccc1C(c1ccccc1)(c1ccccc1)n1ccnc1	-1	·	·	·	·	·
CN1CCN(S(=O)(=O)c2ccc(Br)s2)CC1	3	-24	-28	-9	63*	-7
CCNc1nnc(-c2ccc(C)cc2)o1	1	17	11	-22	17	10
CCC1C(=O)n2nc(-c3ccccc3)cc2N=C1C (configuration not stated)	1	91*	7	-9	36	-5
COc1ccc(C(C)=O)cc1COC(=O)c1cc(C)oc1C	-2	-14	20	2	-11	18*
Cc1cccc(OCc2nnc(SCC(=O)Nc3cc(C)on3)n2C)c1	2	1	-13	-14	-26	-6
Clc1ccc(-n2ncc3c(NCc4ccco4)ncnc32)cc1	2	76*	-1	-2	65*	-3
c1ccc(-c2ccccn2)nc1	0	·	4	-9	·	·
Cc1ccc(N(C(C)C(=O)O)S(=O)(=O)c2c(C)n[nH]c2C)cc1 (configuration not stated)	-1	20	4	-1	-16	-2
CC1(C)Cc2[nH]c(=O)c(C#N)cc2CS1	-3	5	-31	2	4	6
O=C(Nc1nnc(Cc2ccccc2)s1)c1cccs1	-2	81*	9	-5	23	-5
COc1cccc(-c2nnc3n2N=C(c2cc(OC)ccc2OC)CS3)c1	·	2	·	·	-6	·
Cc1sc(NC(=O)c2ccc(Cl)s2)c(C(N)=O)c1C	-9	101*	-6	-8	66*	4
[O-]/[N+](=C\c1ccncc1)c1ccc(Br)cc1	·	·	57*	-21	·	·
CCn1nnc(NC(=O)c2cccc(-c3cc4ccccc4oc3=O)c2)n1	-6	55*	11	-18	20	13
Cc1ccc(-c2nc(Nc3ccccc3)n[nH]2)cc1	-1	64*	3	-3	63*	-2
COc1ccc(-c2nnc(-c3ccc(Br)o3)o2)cc1OC	-1	6	4	-8	-4	25*
CCc1cc(=O)oc2cc(C)cc(OC(=O)c3ccco3)c12	-3	1	4	-13	-19	20*
CCCn1nnc(NC(=O)c2cccc(OCC)c2)n1	0	66*	19	-2	52*	5
COc1ccccc1CN(Cc1cc2cc(C)ccc2[nH]c1=O)Cc1nnnn1CC1CCCO1 (configuration not stated)	-3	14	32	-15	14	-1
COc1cc(-c2nnc(SCC(=O)OC3CCCCC3)o2)cc(OC)c1OC	-6	12	-3	-4	-9	5
CCOc1ccc2nc(N3CCC(C(=O)Nc4nnc(CC)s4)CC3)sc2c1	1	67*	0	-8	46	-6
O=C(CSc1nnnn1-c1ccccc1)CC(=O)Nc1ccc(Cl)cc1	-4	-11	24	-10	0	-2
